Measured values: ChEMBL document CHEMBL1135580, “6,7-Dihydro-2-benzothiophen-4(5H)-ones: a novel class of GABA-A alpha5 receptor inverse agonists” (J Med Chem, 2002)

Legend:
[1] = biological target: T1, GABA-A receptor; alpha-2/beta-3/gamma-2 (Homo sapiens, UniProt P18507+P28472+P47869); test: Displacement of [3H]- Ro 15-1788 binding from human GABA-A receptor alpha-2-beta-3-gamma-2 subunits; type: protein-complex assay
T1 sequence (P18507 whole entry): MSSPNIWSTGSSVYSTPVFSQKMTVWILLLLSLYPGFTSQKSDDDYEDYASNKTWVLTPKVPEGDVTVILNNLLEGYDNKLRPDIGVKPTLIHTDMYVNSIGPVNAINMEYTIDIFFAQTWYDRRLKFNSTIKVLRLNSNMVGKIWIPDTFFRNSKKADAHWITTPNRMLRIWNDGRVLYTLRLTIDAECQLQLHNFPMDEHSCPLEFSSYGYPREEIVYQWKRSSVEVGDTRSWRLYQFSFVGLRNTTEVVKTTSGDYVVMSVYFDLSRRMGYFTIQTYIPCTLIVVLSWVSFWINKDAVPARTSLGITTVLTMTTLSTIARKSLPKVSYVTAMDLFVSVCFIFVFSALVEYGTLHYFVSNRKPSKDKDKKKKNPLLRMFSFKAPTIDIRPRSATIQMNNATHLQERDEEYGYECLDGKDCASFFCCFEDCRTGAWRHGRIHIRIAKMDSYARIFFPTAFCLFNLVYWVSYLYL
T1 sequence (P28472 whole entry): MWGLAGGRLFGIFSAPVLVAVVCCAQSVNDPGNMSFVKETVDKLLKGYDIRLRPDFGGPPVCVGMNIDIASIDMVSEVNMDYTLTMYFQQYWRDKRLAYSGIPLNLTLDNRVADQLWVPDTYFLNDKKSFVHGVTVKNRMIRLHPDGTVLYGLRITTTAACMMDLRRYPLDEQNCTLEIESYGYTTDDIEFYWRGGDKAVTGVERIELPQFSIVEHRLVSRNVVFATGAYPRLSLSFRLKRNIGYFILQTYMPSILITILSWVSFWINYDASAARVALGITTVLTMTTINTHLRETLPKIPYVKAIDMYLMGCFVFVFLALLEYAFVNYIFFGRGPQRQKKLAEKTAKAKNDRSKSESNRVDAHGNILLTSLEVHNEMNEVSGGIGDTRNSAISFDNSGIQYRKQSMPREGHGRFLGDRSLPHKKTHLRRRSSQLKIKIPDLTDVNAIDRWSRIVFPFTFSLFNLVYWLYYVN
T1 sequence (P47869 whole entry): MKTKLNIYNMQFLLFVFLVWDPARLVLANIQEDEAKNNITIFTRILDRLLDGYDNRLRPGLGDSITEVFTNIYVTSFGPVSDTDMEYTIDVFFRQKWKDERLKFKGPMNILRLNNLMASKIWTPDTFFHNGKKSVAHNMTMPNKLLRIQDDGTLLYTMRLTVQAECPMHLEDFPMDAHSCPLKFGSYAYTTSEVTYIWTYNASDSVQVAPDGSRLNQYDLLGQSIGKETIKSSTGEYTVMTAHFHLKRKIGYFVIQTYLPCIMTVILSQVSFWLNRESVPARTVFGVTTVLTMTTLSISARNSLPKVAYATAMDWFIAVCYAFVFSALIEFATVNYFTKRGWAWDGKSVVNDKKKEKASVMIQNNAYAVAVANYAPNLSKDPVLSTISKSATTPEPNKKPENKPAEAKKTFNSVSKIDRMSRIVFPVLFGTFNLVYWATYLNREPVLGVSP
Method in brief: (§1)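 Radioligand displacement of [³H]Ro15-1788 from recombinant human GABA-A receptor subtypes. Ki values are the geometric mean ± SEM of three independent determinations.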

[2] = biological target: T2, GABA-A receptor; alpha-5/beta-3/gamma-2 (Homo sapiens, UniProt P18507+P28472+P31644); test: Displacement of [3H]- Ro 15-1788 binding from human GABA-A receptor alpha-5-beta-3-gamma-2 subunits; type: protein-complex assay; method in brief: as §1
T2 sequence (P18507 whole entry): T1 sequence (P18507 whole entry)
T2 sequence (P28472 whole entry): T1 sequence (P28472 whole entry)
T2 sequence (P31644 whole entry): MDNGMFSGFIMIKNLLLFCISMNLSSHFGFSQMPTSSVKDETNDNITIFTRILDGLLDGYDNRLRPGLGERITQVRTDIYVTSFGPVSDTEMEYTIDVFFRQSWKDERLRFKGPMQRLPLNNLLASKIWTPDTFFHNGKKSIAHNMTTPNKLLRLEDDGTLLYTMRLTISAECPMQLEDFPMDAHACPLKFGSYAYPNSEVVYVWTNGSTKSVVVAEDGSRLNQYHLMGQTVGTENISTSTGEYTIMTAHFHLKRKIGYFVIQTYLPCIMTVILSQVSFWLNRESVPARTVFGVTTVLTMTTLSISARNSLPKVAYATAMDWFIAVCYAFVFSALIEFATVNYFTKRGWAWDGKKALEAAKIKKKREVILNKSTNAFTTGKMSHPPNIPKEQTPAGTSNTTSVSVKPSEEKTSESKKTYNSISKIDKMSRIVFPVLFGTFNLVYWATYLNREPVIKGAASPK

[3] = biological target: T3, GABA-A receptor; alpha-1/beta-3/gamma-2 (Homo sapiens, UniProt P14867+P18507+P28472); test: Displacement of [3H]- Ro 15-1788 binding from human GABA-A receptor alpha-1-beta-3-gamma-2 subunits; type: protein-complex assay; method in brief: as §1
T3 sequence (P14867 whole entry): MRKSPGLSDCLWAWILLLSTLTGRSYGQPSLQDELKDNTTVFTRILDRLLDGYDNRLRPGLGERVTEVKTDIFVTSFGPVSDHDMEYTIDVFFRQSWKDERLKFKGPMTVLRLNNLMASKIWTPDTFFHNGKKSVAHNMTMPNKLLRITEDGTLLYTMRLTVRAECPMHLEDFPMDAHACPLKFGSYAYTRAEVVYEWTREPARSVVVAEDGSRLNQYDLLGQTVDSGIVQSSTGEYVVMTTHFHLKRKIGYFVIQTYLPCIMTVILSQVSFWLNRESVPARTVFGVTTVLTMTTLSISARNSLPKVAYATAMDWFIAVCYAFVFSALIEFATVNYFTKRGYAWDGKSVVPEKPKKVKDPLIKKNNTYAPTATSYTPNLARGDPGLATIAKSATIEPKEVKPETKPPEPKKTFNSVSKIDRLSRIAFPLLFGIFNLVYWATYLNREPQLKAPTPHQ
T3 sequence (P18507 whole entry): T1 sequence (P18507 whole entry)
T3 sequence (P28472 whole entry): T1 sequence (P28472 whole entry)

[4] = biological target: T4, GABA-A receptor; alpha-5/beta-3/gamma-2 (Homo sapiens) (UniProt P18507+P28472+P31644); test: Percentage modulation of GABA EC20 against human GABA-A receptor alpha-5-beta-3-gamma-2 subunits expressed in Xenopus laevis oocytes; type: cell-based; conditions: Oocyte
[5] = biological target: T5, Gamma-aminobutyric acid receptor subunit alpha-5 (Homo sapiens) (UniProt P31644); test: Selectivity for GABA-A receptor alpha-5 subunit binding over alpha-1,2,3 when co-expressed with beta-3 and gamma-2
T5 sequence (whole entry): T2 sequence (P31644 whole entry)
Method in brief: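 Ratio of binding affinity for α5 over α1, α2 and α3. Each affinity comes from [³H]Ro15-1788 displacement at recombinant human receptors, with Ki as the geometric mean of three independent determinations.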

[6] = biological target: T6, GABA-A receptor; alpha-3/beta-3/gamma-2 (Homo sapiens, UniProt P18507+P28472+P34903); test: Displacement of [3H]- Ro 15-1788 binding from human GABA-A receptor alpha-3-beta-3-gamma-2 subunits; type: protein-complex assay; method in brief: as §1
T6 sequence (P18507 whole entry): T1 sequence (P18507 whole entry)
T6 sequence (P28472 whole entry): T1 sequence (P28472 whole entry)
T6 sequence (P34903 whole entry): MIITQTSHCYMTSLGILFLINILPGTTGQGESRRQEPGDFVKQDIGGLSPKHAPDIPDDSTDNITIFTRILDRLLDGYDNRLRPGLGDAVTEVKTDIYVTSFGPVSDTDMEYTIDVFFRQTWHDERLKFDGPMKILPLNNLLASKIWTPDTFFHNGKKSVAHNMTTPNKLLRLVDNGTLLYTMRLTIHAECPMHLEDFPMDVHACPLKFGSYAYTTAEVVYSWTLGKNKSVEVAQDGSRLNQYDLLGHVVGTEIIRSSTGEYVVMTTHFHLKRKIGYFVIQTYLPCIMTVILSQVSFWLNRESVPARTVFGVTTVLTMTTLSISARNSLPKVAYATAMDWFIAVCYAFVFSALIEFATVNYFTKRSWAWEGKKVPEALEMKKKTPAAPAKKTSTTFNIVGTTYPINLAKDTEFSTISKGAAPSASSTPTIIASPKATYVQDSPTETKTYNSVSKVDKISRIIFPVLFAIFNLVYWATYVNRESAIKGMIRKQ

[7] = biological target: GABA-A receptor; alpha-3/beta-3/gamma-2 (Homo sapiens) (UniProt P18507+P28472+P34903); test: Maximum modulation relative to GABA EC20 against human GABA-A receptor alpha-3-beta-3-gamma-2 subunits expressed in mammalian fibroblast L(tk-) cells; type: cell-based
Method in brief: (§2)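 Whole-cell patch-clamp recording from mammalian fibroblast L(tk-) cells stably expressing GABA-A αxβ3γ2 (x = 1, 2, 3 or 5). Compound modulation of a submaximal (EC20) GABA current was recorded. Maximum modulation came from individually fitted concentration-response curves, at least five per value, given as mean ± SEM.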

[8] = biological target: GABA-A receptor; alpha-1/beta-3/gamma-2 (Homo sapiens) (UniProt P14867+P18507+P28472); test: Maximum modulation relative to GABA EC20 against human GABA-A receptor alpha-1-beta-3-gamma-2 subunits expressed in mammalian fibroblast L(tk-) cells; type: cell-based; method in brief: as §2
[9] = biological target: T4, GABA-A receptor; alpha-5/beta-3/gamma-2 (Homo sapiens); test: Maximum modulation relative to GABA EC20 against human GABA-A receptor alpha-5-beta-3-gamma-2 subunits expressed in mammalian fibroblast L(tk-) cells; type: cell-based; method in brief: as §2
[10] = biological target: GABA-A receptor; alpha-2/beta-3/gamma-2 (Homo sapiens) (UniProt P18507+P28472+P47869); test: Maximum modulation relative to GABA EC20 against human GABA-A receptor alpha-2-beta-3-gamma-2 subunits expressed in mammalian fibroblast L(tk-) cells; type: cell-based; method in brief: as §2

SMILES | Ki [1] [nM] | Ki [2] [nM] | Ki [3] [nM] | Efficacy [4] [%] | Selectivity [5] | Ki [6] [nM] | Efficacy [7] [%] | Efficacy [8] [%] | Efficacy [9] [%] | Efficacy [10] [%]
CSc1sc(-c2cc[nH]n2)c2c1C(=O)CC(C)(C)C2 | 56 | 5.2 | 66 | -3 | 13 | 21 | – | – | – | –
CC1(C)CC(=O)c2c(SSc3nccs3)sc(-c3cc[nH]n3)c2C1 | 19 | 1.4 | 4.3 | -7 | 3 | 48 | – | – | – | –
CC1(C)CC(=O)c2c(SCCO)sc(-c3ccccn3)c2C1 | 5.2 | 0.5 | 3.6 | -39 | 20 | 10 | – | – | – | –
CCc1c(C(=O)OC)ncc2[nH]c3cc(OC)c(OC)cc3c12 | 13 | 2.2 | 10 | -34 | 3 | 7.5 | -62 | -71 | -57 | -53
CSc1sc(-c2nccs2)c2c1C(=O)CC(C)(C)C2 | 44 | 2.2 | 61 | -24 | 28 | 47 | – | – | – | –
CSc1sc(-c2cccnc2)c2c1C(=O)CC(C)(C)C2 | 31 | 5.8 | 165 | -40 | 28 | 33 | – | – | – | –
CC1(C)CC(=O)c2c(SCCO)sc(-c3nccs3)c2C1 | 16 | 1.6 | 20 | -38 | 13 | 20 | -3 | -21 | -51 | -1
CSc1sc(-c2ccncc2)c2c1C(=O)CC(C)(C)C2 | 43 | 9.1 | 172 | -20 | 19 | 35 | – | – | – | –
CCSc1sc(-c2cc[nH]n2)c2c1C(=O)CC(C)(C)C2 | 16 | 1.6 | 12 | – | 10 | 16 | – | – | – | –
CSc1sc(-c2ccccn2)c2c1C(=O)CC(C)(C)C2 | 26 | 1.7 | 45 | -31 | 26 | 25 | – | – | – | –
CC1(C)CC(=O)c2c(SCCO)sc(-c3cc[nH]n3)c2C1 | 21 | 2.9 | 31 | – | 11 | 24 | – | – | – | –
CC(C)Sc1sc(-c2cc[nH]n2)c2c1C(=O)CC(C)(C)C2 | 12 | 2 | 5 | – | 6 | 7 | – | – | – | –
